PME-1 primary: PME-1 inhibitors via competitive probe labeling, primary screen, biochemical, fluorescence polarization, FP-Rh probe, HTS. recombinant PME-1. inhibition, % at 5.9 µM. 320,000 compounds, 0.53% hits;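 active means inhibition above the campaign mean of all compounds plus 3 SD, cut at about 26% in these data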;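 further: competitive labeling of PME-1 active site by serine hydrolase directed probe; 0% = PME-1 with DMSO and 100% = wells lacking PME-1 enzyme; inhibitors block probe labeling so polarization falls and inhibition rises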
LYPLA2 inh: LYPLA2 inhibitors, primary screen, counter-screen for PME1 inhibitor project, biochemical, fluorescence polarization, FP-Rh probe ABPP; 320,000 compounds, 0.38% hits; inhibition, % at 5.9 µM; recombinant LYPLA2;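 active means inhibition above the screen-wide mean plus 3 SD, limit set per campaign, cut at about 26% in these data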;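 further: 0% = LYPLA2 with DMSO and 100% = wells lacking LYPLA2 enzyme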
RBBP9 inhibitor: human RBBP9 inhibitors, primary screen, biochemical, fluorescence polarization, FP-Rh probe, HTS | inhibition, % at 7.94 µM | recombinant RBBP9 | Serine hydrolase RBBP9 (Homo sapiens), O75884 | 220,000 compounds, 0.2% hits | AID 1515, 2009;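 active means inhibition above the campaign mean of all tested compounds plus 3 SD, cut at about 14% in these data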;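 further: plate controls were DMSO wells with RBBP9 for no effect and wells lacking RBBP9 protein for full effect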
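Test system – recombinant human RBBP9 · Input – RBBP9 2.5 µM in dispensing solution, pre-mixing · Medium – Tris buffer pH 8.0, NaCl, Pluronic · Schedule – preincubation 30 min plus labeling 45 min at 25 °C · Measured by – fluorescence polarization · Measure – % inhibition · Controls – DMSO and no-protein wells · Replicates – one well per compound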
LYPLA1 counter: LYPLA1 inhibitors, primary screen, counter-screen for PME1 inhibitor project, biochemical, fluorescence polarization, FP-Rh probe ABPP; recombinant LYPLA1; inhibition, % at 5.9 µM; 320,000 compounds, 0.16% hits;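 active means inhibition above the mean of all tested compounds plus 3 SD, set per campaign, cut at about 14% in these data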;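 further: inhibitors block serine hydrolase probe labeling of LYPLA1 so polarization falls; 0% = enzyme with DMSO and 100% = wells lacking LYPLA1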
Fam108B counter: mouse Fam108B serine hydrolase inhibitors, primary screen, counter-screen for RBBP9 inhibitor project, biochemical, fluorescence polarization. 300,000 compounds, 0.33% hits. AID 1947, 2009. inhibition, % at 9.51 µM. recombinant Fam108B, FP-Rh probe fluorescence polarization;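 active means inhibition above the screen mean inhibition plus 3 SD, computed separately per campaign, cut at about 18% in these data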;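 further: inhibitors lower polarization as less probe binds the enzyme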
PAD4 inh: human PAD4 inhibitors, primary screen, biochemical, fluorescence polarization, 1536-well format | Protein-arginine deiminase type-4 (Homo sapiens), Q9UM07 | recombinant PAD4, RCA probe fluorescence polarization | inhibition, % at 6.36 µM | 330,000 compounds, 0.41% hits | AID 485272, 2010;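 active means percent inhibition above a cutoff equal to the mean of all tested compounds plus 3 SD, cut at about 15% in these data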;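 further: 0% = PAD4 with RCA probe and DMSO and 100% = probe without PAD4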
Target sequence (Q9UM07 whole entry, looked up): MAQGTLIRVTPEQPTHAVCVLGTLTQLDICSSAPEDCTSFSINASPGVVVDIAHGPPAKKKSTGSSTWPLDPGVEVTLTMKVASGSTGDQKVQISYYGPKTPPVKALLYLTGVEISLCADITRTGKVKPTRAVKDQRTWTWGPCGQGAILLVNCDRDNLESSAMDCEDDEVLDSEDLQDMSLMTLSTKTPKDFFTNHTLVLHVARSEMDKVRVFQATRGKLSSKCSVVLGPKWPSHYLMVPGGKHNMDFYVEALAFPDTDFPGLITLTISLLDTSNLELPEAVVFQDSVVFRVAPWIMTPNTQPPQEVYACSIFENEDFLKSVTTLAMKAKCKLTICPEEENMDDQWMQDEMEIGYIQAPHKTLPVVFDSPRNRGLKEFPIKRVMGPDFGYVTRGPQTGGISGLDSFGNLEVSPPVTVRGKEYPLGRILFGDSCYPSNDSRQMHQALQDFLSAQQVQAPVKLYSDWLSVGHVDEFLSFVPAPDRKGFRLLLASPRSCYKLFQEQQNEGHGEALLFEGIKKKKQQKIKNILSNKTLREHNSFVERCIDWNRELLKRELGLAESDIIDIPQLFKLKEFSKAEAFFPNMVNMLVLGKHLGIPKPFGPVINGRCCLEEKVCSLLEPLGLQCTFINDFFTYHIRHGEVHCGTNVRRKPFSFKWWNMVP
LYPLA1 conf: LYPLA1 inhibitors, retest, confirmation, counter-screen for PME1 inhibitor project, biochemical, fluorescence polarization, FP-Rh probe ABPP. shares compounds with LYPLA1 counter. recombinant LYPLA1. inhibition, % at 5.9 µM. 480 compounds, 69% hits. AID 2233, 2010;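 active means mean inhibition across replicates above the hit cutoff set in the primary screen, cut at about 15% in these data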;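 further: loss of FP-Rh probe labeling of LYPLA1 seen as lower polarization; 0% = LYPLA1 with DMSO and 100% = wells lacking LYPLA1 enzyme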
LYPLA2 confirm: LYPLA2 inhibitors, retest, confirmation, counter-screen for PME1 inhibitor project, biochemical, fluorescence polarization, FP-Rh probe ABPP. inhibition, % at 5.9 µM. recombinant LYPLA2. 1,100 compounds, 72% hits. shares compounds with LYPLA2 inh;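 active means mean inhibition across replicates above the hit cutoff set in the primary screen, cut at about 26% in these data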;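 further: blocked labeling of the enzyme by serine hydrolase FP-Rh probe lowers polarization; 0% = enzyme with DMSO and 100% = wells lacking LYPLA2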
LYPLA2 ABPP: LYPLA2 inhibitors in proteome, late-stage follow-up, gel-based competitive ABPP, fluorescence, assay provider; 150 compounds, 30% hits; shares compounds with LYPLA2 inh; inhibition, % at 20 µM; rhLYPLA2 in mouse brain proteome, gel ABPP FP-Rh;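 active means inhibition of LYPLA2 enzyme probe labeling above about 50%, limit read from the data; inactive means inhibition below that limit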;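 further: loss of FP-Rh probe labeling of the LYPLA2 gel band measured as band density; 0% = DMSO only control band and 100% = blank gel background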
Starred values were filed as active, the others as inactive; x = no result given. Most compounds without a hit are left out; they make up all but 1.3% or so of the library.

SMILES	PME-1 primary	LYPLA2 inh	RBBP9 inhibitor	LYPLA1 counter	Fam108B counter	PAD4 inh	LYPLA1 conf	LYPLA2 confirm	others
Cc1cccc(C(=O)NC(NCc2ccco2)C(Cl)(Cl)Cl)c1 (configuration not stated)	7	5	-8	17*	3	-4	4	x
Cc1ccc([N+](=O)[O-])c(OCCCN2CCC(Cc3ccccc3)CC2)c1	-5	27*	x	36*	1	4	52*	x
CCc1ccc(OCC(=O)Nc2ccc(S(=O)(=O)Nc3cc(C)on3)cc2)c(Br)c1	-8	0	x	-6	-11	-5	x	x
CC(C)n1c(SCC(N)=O)nc2c1c(=O)[nH]c(=O)n2C	x	x	-7	x	x	x	x	x
COc1ccc(C(=O)NC(=S)Nc2ccc(CN3CCOCC3)cc2)cc1Br	2	44*	x	15*	2	-2	22*	47*
O=C1CCCc2oc3ccc(NS(=O)(=O)c4cccc5cccnc45)cc3c21	3	4	4	0	-1	4	x	x
COc1ccc(Cl)cc1NC(=O)Cn1nnc(C(=O)NCc2ccc3c(c2)OCO3)c1N	-8	-13	x	-6	-5	0	x	x
O=C1CCC/C1=C/Nc1ccc(Cl)cc1	-1	1	4	0	-1	1	x	x
CS(=O)(=O)N1CCN=C1SCc1ccc(Br)cc1	-6	8	x	-1	-1	1	x	x
CCCCCCN1C=CC(=C/C=C(\C#N)C(=O)OCC)C=C1	-8	41*	-9	25*	2	-9	27*	35*
O=C(Nc1cccc2ncccc12)c1ccc(Cl)cc1	-2	0	x	29*	-1	-1	3	x
O=C(CCCCCCN1C(=O)c2ccccc2C1=O)N1CCC(c2ccccc2)C1 (configuration not stated)	7	76*	-1	68*	4	-1	68*	70*
Cc1nc2c(C(=O)NCCc3ccccc3Cl)c[nH]n2c(=O)c1Cl	12	13	1	18*	11	0	16*	x
O=C(CSc1nnc(-c2ccco2)o1)N1CCN(c2ccccc2)CC1	-1	4	-6	20*	-1	-1	28*	x
CC(C)c1ccc(/C=C2\NC(=S)N(Cc3cccnc3)C2=O)cc1	0	1	-1	0	-1	-1	x	x
CCC(C)(C)c1nnc(NC(=O)CCC2CCCCC2)s1	7	-3	x	2	0	-2	x	x
O=C(/C=C/c1ccc(Br)cc1)N1CCN(c2cccc(C(F)(F)F)c2)CC1	0	78*	-11	46*	1	-4	49*	63*
COC(=O)c1ccc(COc2ccccc2/C=C(\C#N)C(=O)Nc2ccc(C)cc2C)cc1	6	5	2	16*	-7	2	-4	x
Cc1ccc([N+](=O)[O-])c(OCCN2CCCCCC2)c1	2	-1	-13	-1	1	1	x	x
O=C(C1CCC(Cn2c(=S)[nH]c3ccccc3c2=O)CC1)N1CCN(c2ccccc2)CC1 (configuration not stated)	-11	53*	-9	36*	-6	-1	45*	52*
Cc1nc(SCc2ccc(OCCC(C)C)cc2)n[nH]1	-8	-1	-1	-4	-5	-1	x	x
CCOC(=O)C1CCN(c2ncnc3c2nnn3Cc2ccccc2Cl)CC1	9	48*	0	28*	0	-1	40*	54*
COc1ccc2[nH]c(C(=O)N3CCC(CO)(Cc4cccc(C(F)(F)F)c4)CC3)c(C)c2c1	4	4	x	19*	5	0	26*	x
COc1cc(CNCCCN2CCOCC2)c(Br)cc1OCC(=O)Nc1ccccc1C	5	9	-4	17*	3	0	0	x
COc1ccc(C(=O)NC(=S)Nc2ccc(N3CCOCC3)cc2)cc1Cl	5	39*	x	14*	-1	-1	25*	55*
SMILES	PME-1 primary	LYPLA2 inh	RBBP9 inhibitor	LYPLA1 counter	Fam108B counter	PAD4 inh	LYPLA1 conf	LYPLA2 confirm	others
CCCCNCc1ccc(OCc2ccc(Cl)nc2)c(OC)c1	-3	10	-16	15*	1	-2	3	x
COc1ccc(Nc2cc(C)c3c(O)cccc3n2)cc1	16	4	-2	1	5	-6	x	x
C=CCn1c(O)c(N=NC(=S)Nc2cccc(OC)c2)c2ccccc21	6	10	-9	13	7	-3	x	x
COc1ccc(N2CCN(C(=O)CNC(=O)c3nn(-c4ccc(OC)cc4)c(=O)c4ccccc34)CC2)cc1	1	55*	x	22*	-1	-2	16*	60*	LYPLA2 ABPP=43
Cc1noc(NS(=O)(=O)c2ccc(NC(=O)Nc3ccc(Cl)c(Cl)c3)cc2)c1C	51*	14	-3	35*	8	-32	2	x
COc1ccc(O)c(/C=N/NC(=O)c2ccc(CSc3nc(C)cc(C)n3)cc2)c1	18	2	-8	0	8	-3	x	x
CSc1ccccc1OCc1cc(C(=O)N2CCC(Oc3cccnc3)CC2)no1	6	35*	x	36*	-4	-7	47*	39*
